# Only some compounds are listed: those with a hit (about 1.8% of all), similar ones and a draw of the others.
# UPR XBP1 act – adaptive UPR (XBP1) activation. CHO-XBP1 luciferase reporter, IRE1-XBP1 UPR activation, luminescence; percent of tunicamycin response, DMSO as zero. activation, % at 20 µM. 330,000 tested, 0.33% active. AID 463104;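 active = versus positive control, 20 µM dose yields 30% or more activation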;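 note: 100% = tunicamycin at 10 µg/mL and 0% = DMSO only wells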
#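 assay system = CHO-XBP1 luciferase reporter cells | amount = 1000 cells/well | buffer or medium = F12 plus 10% FBS | compound dosing = single point, 20 µM final compound, 1% DMSO | incubation = 16-18 h cell attachment at 37 °C, then 6 h compound exposure | detection = Steady-Glo luminescence read | controls = tunicamycin 10 µg/mL and vehicle-only wells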
# Jurkat NFkB inh – lowers PMA/ionomycin-induced NF-kB signal in Jurkat cells; 330,000 tested, 0.53% active; PMA/ionomycin-induced NF-kB luciferase reporter, luminescence; inhibition, % at 4 µM; in the data active = inhibition above about 50%
# CRFBP-R2 block – blocks CRF-induced signaling of the CRF-BP/CRF-R2 complex | HEK293 CRF-R2/CRF-BP, CRF-induced calcium fluorescence | inhibition, % at 11.8 µM | 350,000 tested, 0.59% active | AID 588475;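 active = inhibition of the ligand-induced calcium signal above about 50% at the single tested concentration, limit read from the data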
# 697 NFkB inh – inhibitors of the PMA/ionomycin-induced NF-kB reporter in 697 B cells; 697 B-cell NF-kB luciferase reporter, 16 h; inhibition, % at 4 µM; 330,000 tested, 0.33% active; AID 435022; in the data active = inhibition above about 35%
# CHOP UPR activ – activators of apoptotic arm of unfolded protein response (CHOP); activation, % at 10 µM; 330,000 tested, 0.34% active; CHO-CHOP luciferase reporter, UPR activation, luminescence; percent of tunicamycin response over DMSO baseline;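 active = at 10 µM dose, activation of 40% or more, normalized to positive control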;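 note: 100% = tunicamycin at 10 µg/mL and 0% = DMSO alone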
#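 Test system: CHO CHOP reporter cells. Input: 500 CHO-CHOP cells per well. Medium: F12 with 10% FBS. Technique: luciferase luminescence. Measure: percent activation relative to tunicamycin control. Dosing: 10 µM compound, 0.5% DMSO. Timing: 16-18 h cell attachment, then 6 h compound exposure, 37 °C.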
# * = called active by the depositor; / = no result shown; ! = not active in a repeat.
SMILES,UPR XBP1 act,Jurkat NFkB inh,CRFBP-R2 block,697 NFkB inh,CHOP UPR activ
NC(=O)c1ccc(NCC2COc3ccccc3O2)c([N+](=O)[O-])c1 (centres undefined),1,-15,92*,12,2
COc1ccc(CNc2oc(COc3ccccc3)nc2C#N)cc1,2,-5,52*,-7,5
COc1ccc(Nc2nc(N)c([N+](=O)[O-])c(NCCO)n2)cc1,6,16,-27,6,-1
COc1cc(NC(=O)CSc2cc(C)c3cc(C)cc(C)c3n2)c(C(=O)O)cc1OC,1,-9,65*,-1,-1
O=[N+]([O-])c1ccc(N2CCOCC2)cc1NCc1ccccc1,4,6,64*,-12,-4
N#CC1=C(SCC(=O)c2ccccc2)NC2=C(C(=O)CCC2)C1c1ccco1 (centres undefined),6,10,3,-166,8
COc1cccc(-c2nc(N3CC(C)CC(C)C3)c3ccccc3n2)c1O (centres undefined),46*,-13,19,3,3
CCOc1c(C)cc(-c2ncccc2O)cc1C,2,2,52*!,-8,2
CCOC(=O)N1CCC(N2CCN(S(=O)(=O)c3ccc4ccccc4c3)CC2)CC1,1,18,-8,-5,0
CCCCOC(=O)Oc1ccc2c(=O)c(Oc3cccc(C)c3)coc2c1,-1,-10,56*,-20,2
COc1ccc(SCC(=O)Nc2ccccc2Cl)cc1,-1,6,80*,17,0
CCN(CC)c1ccc(/C=C2\C(=N)N3N=C(CC(=O)N4CCOCC4)SC3=NC2=O)cc1,2,7,-57,4,-1
O=C(O)CC(c1ccccc1)c1ccc2c(c1)OCO2 (centres undefined),/,/,1,/,/
CCOC(=O)c1nnn(CC(=O)N2N=C(c3ccccc3)CC2c2ccccc2)c1C(=O)OCC (centres undefined),0,-7,71*,-21,1
Cc1ccc2c(c1)C(c1ccncc1)=NNC(c1ccc(F)cc1)=N2,0,-15,2,11,2
COc1ccc(OCC(=O)Nc2ccccc2N2CCN(C)CC2)cc1,0,-6,1,-3,1
CCN(CC)C(=O)[C@H]1CC(CC(=O)NC/C=C(\C)CCC=C(C)C)C(=O)N2CCc3c([nH]c4ccccc34)[C@]12C (some centres undefined),1,-12,49,0,6
O=[N+]([O-])c1ccc(CSc2ccc(S(=O)(=O)N3CCCCC3)cn2)cc1,-3,10,17,25,1
O=C(CCC1CCCCC1)Nc1ccccc1O,5,-84,-1,-72,3
CCOC(=O)c1cc2c(=O)c3cc(C)ccc3oc2nc1C,-7,-106,67*,-125,3
CCOc1ccccc1NC(=O)COC(=O)C1COc2ccccc2O1 (centres undefined),/,/,95*,/,/
COC(=O)c1ccccc1NC(=O)c1ccc2c(c1)OCCO2,0,0,-19,-29,2
COc1ccccc1C(CNC(=O)c1ccc(OCc2c(C)noc2C)cc1)N1CCCC1 (centres undefined),-1,-9,-6,-6,2
COCCCNC(=O)CC1C[C@H](C(=O)N(C(C)C)C(C)C)[C@@]2(C)c3[nH]c4ccc(OC)cc4c3CCN2C1=O (some centres undefined),0,/,-2,4,1
Cc1nn(-c2ccccc2)c(C)c1NC(=O)COC(=O)c1ccccc1OC(F)F,-4,7,58*,2,0
SMILES,UPR XBP1 act,Jurkat NFkB inh,CRFBP-R2 block,697 NFkB inh,CHOP UPR activ
CCCCn1c(SCc2c(C)noc2C)nc2cc(S(N)(=O)=O)ccc21,-4,-24,54*,27,-1
COc1ccc(C(=O)Nc2ccccc2C(=O)Nc2ccccc2C(=O)O)cc1,2,-12,27,-81,7
Brc1ccc(CSc2nnc(Cc3c[nH]c4ccccc34)o2)cc1,-1,5,50*,16,-1
COc1cccc(-c2nc(N3CCC(C)CC3)c3ccccc3n2)c1O,0,-8,-8,-3,-2
CS(=O)(=O)Oc1ccc(Br)c2cccnc12,-3,-13,62*,14,1
COc1ccc(C(=O)N/N=C/c2ccc(OC)c(COc3ccccc3)c2)cc1,-5,-2,8,9,5
CCOc1ccccc1N=C1SC(CC(=O)Nc2ccc(OC)cc2OC)C(=O)N1CCC1=CCCCC1 (centres undefined),-4,6,57*,-37,2
Cc1nn(Cc2ccccc2Cl)c(C)c1NC(=O)c1nc2ncccn2n1,-4,1,58*,1,0
CC(NC(=O)C1CCCN1S(=O)(=O)c1cccc2nsnc12)c1ccccc1 (centres undefined),-6,-4,76*,-14,-1
CCN(C(=O)COC(=O)Cc1cccc2ccccc12)C1CCS(=O)(=O)C1 (centres undefined),-2,-4,122*,12,-3
CC(c1ccco1)N(C(=O)c1ccccc1NS(=O)(=O)c1ccc(Cl)c([N+](=O)[O-])c1)c1ccccn1 (centres undefined),-1,-2,52*,-27,6
Cc1cccc(N2C(=O)C3CCCN3C2=S)c1C (centres undefined),-1,-11,8,9,0
O=c1/c(=C\c2cc([N+](=O)[O-])cc([N+](=O)[O-])c2O)sc2nc3ccccc3n12,-2,0,60*,-6,0
COC1=C(c2ccccc2)C(=O)c2ccccc2C1=O,-3,-8,14,-4,0
N/C(=N\OCC(=O)Nc1ccccc1)c1nonc1N,-2,-1,69*,25,3
Cc1ccc(NC(=O)CNc2cccc(S(=O)(=O)N3CCOCC3)c2)cc1F,-2,15,0,-6,2
O=c1cc[nH]c2ccc(Cl)cc12,2,-12,4,0,1
COc1cccc(C(=O)c2ccccc2NC(C)=O)c1,/,/,10,/,/
Cc1ccc(Sc2c(O)c3ccccc3n(C)c2=O)cc1,/,/,2,/,/
Cc1oc(-c2cccc(Cl)c2)nc1CSc1nc2c(c(=O)[nH]1)CCC2,1,13,7,15,0
O=C(Nc1cccc(-c2nc3ccccc3s2)c1)c1ccc2c(c1)OCO2,2,-14,-2,-8,5
C=CCN(c1ccccc1)S(=O)(=O)c1cccc(C(=O)OCC(=O)NCCOC)c1,-3,3,55*,-8,-1

# Screens: PubChem, Sanford-Burnham Center for Chemical Genomics
